Published values from different studies.
Protocols differ between the studies behind these lines.
Target: SRSF protein kinase 2 (SRPK2, Homo sapiens, UniProt P78362)

For CCN(CC)CCNC(=O)c1c(C)[nH]c(/C=C2\C(=O)Nc3ccc(F)cc32)c1C, the inhibition was 6% (enzyme activity; inhibitor; 0.3 µM).
With CCOc1cc(-c2nncn2C)ccc1Nc1ncc2cc(C)nc(NCC(C)(C)C)c2n1 the inhibition was less than 15% (enzyme activity; inhibitor; FRET; 1 µM).
The remaining signal of O=C1NC(=O)c2cc(Nc3ccc(F)cc3)c(Nc3ccc(F)cc3)cc21 is reported as 92.3% (cell-free assay; 0.5 µM).
For Cn1c2c(c3ccc(Cl)c(Cl)c31)C(C#N)C(C)(C)NC2=O (stereo not shown), the ΔTm was 0.6 °C (thermal stability; DSF; 10 µM).
With Cc1sc(C(=O)NC2COC2)cc1-n1cc(NC(=O)Nc2c(F)cccc2Cl)cn1 the remaining activity was 114% (enzyme activity; inhibitor; 10 µM).
For O=C1Nc2ccc(Cl)cc2C1=Cc1cc(Cl)c(O)c(Cl)c1, the remaining signal was 95.2% (cell-free assay; 0.5 µM).
For COc1cc(-c2cc(-c3ccc(N4CCNCC4)cc3)cnc2C)cc(OC)c1OC, the inhibition was 2% (enzyme activity; inhibitor; 0.1 µM).
CCN1CCC2(CC1)NC(=O)c1c(c3ccc(Cl)c(Cl)c3n1C)C2C#N (racemic) gave a ΔTm of 0.5 °C (thermal stability; DSF; 10 µM).
For Cc1cnc(NC2CCOCC2)nc1-n1cnc(C(=O)NC(CN)c2cc(F)cc(Cl)c2)c1 (stereo not shown), the remaining activity was 101% (enzyme activity; inhibitor; radiometric; 1 µM).
CC/C(=N\NC(=O)NCc1cccc(O)c1)c1ccc(O)c(C)c1O has an inhibition of -2.2% (enzyme activity; inhibitor; 0.1 µM).
N#CC1c2c([nH]c3c(Cl)c(Cl)ccc23)C(=O)NC12CCCCC2 (racemic) has a ΔTm of 0.7 °C (thermal stability; DSF; 10 µM).
The remaining binding of O=C(NS(=O)(=O)c1ccc(NCC2CCOCC2)c([N+](=O)[O-])c1)c1ccc(N2CCN(Cc3ccc(C(F)(F)F)cc3-c3ccc(Cl)cc3)CC2)cc1Oc1cnc2[nH]ccc2c1 is reported as 100% (cell-free assay; competition with immobilised ligand; 1 µM).
COc1cc2ncnc(Nc3ccc(Oc4ccccc4)cc3C)c2cc1OC has an inhibition of 0% (enzyme activity; inhibitor; 1 µM).
The ΔTm of Cn1c2c(c3ccc(Cl)c(Cl)c31)C(C#N)C1(CCCCC1)NC2=O (racemic) is reported as 0.2 °C (thermal stability; DSF; 10 µM).
For CN1CCN(c2cnc3c(C4CCN(C(=O)c5ccc(OC(F)(F)F)cc5N)CC4)ncnc3c2)CC1, the remaining binding was 78% (cell-free assay; competition with immobilised ligand; 1 µM).
CNC(=O)c1cc(Oc2ccc(NC(=O)Nc3ccc(Cl)c(C(F)(F)F)c3)cc2)ccn1 has an inhibition of 2% (enzyme activity; inhibitor; 0.3 µM).
CN(C)CC#Cc1ccc(OCCCc2sc(N3CCc4cccc(C(=O)Nc5nc6ccccc6s5)c4C3)nc2C(=O)O)c(F)c1 has a remaining binding of 100% (cell-free assay; competition with immobilised ligand; 1 µM).
Cn1c2c(Cl)c(Cl)ccc2c2cc[nH]c(=O)c21 has a ΔTm of -0.2 °C (thermal stability; DSF; 10 µM).
For CN([C@@H]1CCc2c(CC(=O)O)c3ccccc3n2C1)S(=O)(=O)c1ccc(F)cc1, the remaining binding was 100% (cell-free assay; competition with immobilised ligand; 1 µM).
Cc1ccc(Nc2nccc(N(C)c3ccc4c(C)n(C)nc4c3)n2)cc1S(N)(=O)=O has an inhibition of -9% (enzyme activity; inhibitor; 0.3 µM).
CC(C)(C)c1nc(-c2cccc(NS(=O)(=O)c3c(F)cccc3F)c2F)c(-c2ccnc(N)n2)s1 has a remaining activity of 111% (enzyme activity; inhibitor; radiometric; 1 µM).
CN1CCC2(CC1)NC(=O)c1c(c3ccc(Cl)c(Cl)c3n1C)C2C#N (racemic) gave a ΔTm of 0.7 °C (thermal stability; DSF; 10 µM).
CC(C)(O)[C@H]1CC[C@H](Nc2ccc3ncc(-c4cccc(C(F)(F)F)c4)n3n2)CC1 gave a remaining activity of 94.5% (enzyme activity; inhibitor; 1 µM).
The remaining binding of COc1cccc(CNC(=O)c2nc3scc(COCc4ccc(C(=O)O)cc4)c3c(=O)[nH]2)c1 is reported as 100% (cell-free assay; competition with immobilised ligand; 1 µM).
For CN1CC(Oc2cnc(C#N)cc2-c2ccn3nc(NC(=O)C4CC4)cc3c2)C1, the inhibition was 6% (enzyme activity; inhibitor; 1 µM).
CCC(=N\O)/C(C)=C/c1ccc(F)cc1 gave a remaining binding of 75% (cell-free assay; competition with immobilised ligand; 1 µM).
The remaining signal of Cc1ccc(NC(=O)c2ccc(C)c(C(F)(F)F)c2)cc1C#Cc1nn(C2CCC(O)CC2)c2ncnc(N)c12 (stereo not shown) is reported as 107% (cell-free assay; 10 µM).
The remaining binding of C[C@@H](c1cccc(C#N)c1)n1cc(Cl)cc(C(N)=O)c1=N is reported as 100% (cell-free assay; competition with immobilised ligand; 1 µM).
O=C(Nc1cnn(-c2csc(C(=O)NC3COC3)c2)c1)Nc1c(F)cccc1Cl gave a remaining activity of 94% (enzyme activity; inhibitor; 5 µM).
For Cc1cc(-n2nc(Cc3cc(F)cc(C(F)(F)F)c3)nc2C)ccc1C(N)=O, the remaining binding was 100% (cell-free assay; competition with immobilised ligand; 1 µM).
Cn1c2c(Cl)c(Cl)ccc2c2cc(N)[nH]c(=O)c21 has a ΔTm of 0.1 °C (thermal stability; DSF; 10 µM).
